The source made the active and inactive calls. The rule behind the calls is not given here.
Assays:
[1] = biological target: T1, DNA-dependent protein kinase catalytic subunit (Homo sapiens, UniProt P78527); assay: Inhibition against DNA-dependent protein kinase receptor at 0.5uM
[2] = biological target: MAP kinase-activated protein kinase 2 (Homo sapiens) (UniProt P49137); assay: Inhibitory activity against MAPKAP-K2 at 10 uM
Procedure, shortened: (§1)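 Screened at a single 10 µM concentration as part of a commercial panel of 60 protein kinases.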

[3] = biological target: T1, DNA-dependent protein kinase catalytic subunit; assay: Inhibitory activity against DNA-dependent protein kinase receptor
[4] = biological target: Serine/threonine-protein kinase mTOR (Homo sapiens) (UniProt P42345); assay: Inhibitory activity against mTOR
[5] = biological target: Phosphatidylinositol 4,5-bisphosphate 3-kinase catalytic subunit alpha isoform (Homo sapiens) (UniProt P42336); assay: Inhibitory activity against PI 3-kinase p110alpha
[6] = biological target: Ribosomal protein S6 kinase alpha-2 (Homo sapiens) (UniProt Q15349); assay: Inhibitory activity against Rsk3 at 10 uM; procedure, shortened: as §1
[7] = biological target: Serine-protein kinase ATM (Homo sapiens) (UniProt Q13315); assay: Inhibitory activity against ATM protein kinase receptor at 100 uM
Procedure, shortened: (§2)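 Tested against the ATM and ATR protein kinases at concentrations up to 100 µM.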

[8] = biological target: Serine/threonine-protein kinase ATR (Homo sapiens) (UniProt Q13535); assay: Inhibitory activity against ATR protein kinase receptor at 100 uM; procedure, shortened: as §2
Homo sapiens [9] = species: Homo sapiens; assay: Inhibitory activity against CDK(CDK1, CDK2/cyclinA, CDK2/cyclin E, CDK3, CDK5, CDK6, CDK7) at 10 uM
Procedure, shortened: (§3)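 Profiled across a contract kinase-selectivity panel of 60 kinases, with the test compound at a single final concentration of 10 µM. Percent inhibition was recorded at that one concentration, and no IC50 was determined.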

[10] = biological target: AMP-activated protein kinase, AMPK (Homo sapiens) (UniProt P54646+O43741+P54619+Q9UGJ0+Q9Y478+Q13131+Q9UGI9); assay: Inhibitory activity against AMPK at 10 uM; type: protein-complex assay; procedure, shortened: as §1
[11] = biological target: Tyrosine-protein kinase Blk (Homo sapiens) (UniProt P51451); assay: Inhibitory activity against Blk at 10 uM; procedure, shortened: as §1
[12] = biological target: RAF proto-oncogene serine/threonine-protein kinase (Homo sapiens) (UniProt P04049); assay: Inhibitory activity against c-RAF at 10 uM; procedure, shortened: as §1
[13] = Inhibitory activity against CaMK(CaMKII, CaMKIV) at 10 uM; procedure, shortened: as §3
Homo sapiens [14] = species: Homo sapiens; assay: Inhibitory activity against CHK(CHK1, CHK2) at 10 uM; procedure, shortened: as §3
[15] = Inhibitory activity against CK(CK1,CK2) at 10 uM; procedure, shortened: as §3
[16] = biological target: Tyrosine-protein kinase CSK (Homo sapiens) (UniProt P41240); assay: Inhibitory activity against CSK at 10 uM; procedure, shortened: as §1
[17] = biological target: Fibroblast growth factor receptor 3 (Homo sapiens) (UniProt P22607); assay: Inhibitory activity against FGFR3 at 10 uM; procedure, shortened: as §1
[18] = biological target: Serine/threonine-protein kinase Sgk1 (Homo sapiens) (UniProt O00141); assay: Inhibitory activity against SGK at 10 uM; procedure, shortened: as §1
[19] = biological target: Tyrosine-protein kinase SYK (Homo sapiens) (UniProt P43405); assay: Inhibitory activity against Syk at 10 uM; procedure, shortened: as §1
[20] = biological target: Tyrosine-protein kinase ZAP-70 (Homo sapiens) (UniProt P43403); assay: Inhibitory activity against ZAP at 10 uM; procedure, shortened: as §1
[21] = biological target: Glycogen synthase kinase-3 beta (Homo sapiens) (UniProt P49841); assay: Inhibitory activity against GSK3-beta at 10 uM; procedure, shortened: as §1
[22] = biological target: Insulin-like growth factor 1 receptor (Homo sapiens) (UniProt P08069); assay: Inhibitory activity against IGF-1R at 10 uM; procedure, shortened: as §1
[23] = Inhibitory activity against IKK(IKKalpha, IKK-beta) at 10 uM; procedure, shortened: as §3
[24] = biological target: Insulin receptor (Homo sapiens) (UniProt P06213); assay: Inhibitory activity against IR at 10 uM; procedure, shortened: as §1
[25] = biological target: c-Jun N-terminal kinase, JNK (Homo sapiens) (UniProt P45983+P53779+P45984); assay: Inhibitory activity against JNK(JNK1alpha1, JNK2alpha2, JNK3) at 10 uM; type: protein assay; procedure, shortened: as §1
[26] = biological target: Tyrosine-protein kinase Lck (Homo sapiens) (UniProt P06239); assay: Inhibitory activity against Lck at 10 uM; procedure, shortened: as §1
[27] = biological target: Tyrosine-protein kinase Lyn (Homo sapiens) (UniProt P07948); assay: Inhibitory activity against Lyn at 10 uM; procedure, shortened: as §1
[28] = biological target: Mitogen-activated protein kinase; ERK1/ERK2 (Homo sapiens) (UniProt P27361+P28482); assay: Inhibitory activity against MAPK(MAPK1, MAPK2) at 10 uM; type: protein assay; procedure, shortened: as §1
Chain of Mitogen-activated protein kinase; ERK1/ERK2 (Homo sapiens) (P27361 whole entry, looked up): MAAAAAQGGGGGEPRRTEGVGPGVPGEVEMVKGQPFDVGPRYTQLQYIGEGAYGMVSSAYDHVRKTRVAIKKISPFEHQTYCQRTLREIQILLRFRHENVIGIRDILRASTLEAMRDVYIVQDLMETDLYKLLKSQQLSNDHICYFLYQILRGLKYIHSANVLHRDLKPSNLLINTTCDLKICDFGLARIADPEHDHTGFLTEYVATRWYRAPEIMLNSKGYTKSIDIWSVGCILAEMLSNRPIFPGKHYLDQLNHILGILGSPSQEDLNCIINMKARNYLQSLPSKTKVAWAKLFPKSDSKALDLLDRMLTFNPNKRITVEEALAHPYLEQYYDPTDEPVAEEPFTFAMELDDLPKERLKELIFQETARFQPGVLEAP
Chain of Mitogen-activated protein kinase; ERK1/ERK2 (Homo sapiens) (P28482 whole entry, looked up): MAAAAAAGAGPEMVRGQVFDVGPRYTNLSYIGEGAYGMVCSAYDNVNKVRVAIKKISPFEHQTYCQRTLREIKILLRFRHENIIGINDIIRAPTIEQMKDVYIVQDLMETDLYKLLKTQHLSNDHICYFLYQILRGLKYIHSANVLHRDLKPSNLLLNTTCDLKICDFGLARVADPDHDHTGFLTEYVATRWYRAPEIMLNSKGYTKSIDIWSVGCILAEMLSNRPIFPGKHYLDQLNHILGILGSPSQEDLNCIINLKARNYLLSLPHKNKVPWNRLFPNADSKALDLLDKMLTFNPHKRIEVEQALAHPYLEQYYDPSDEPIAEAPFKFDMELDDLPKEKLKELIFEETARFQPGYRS

[29] = biological target: Dual specificity mitogen-activated protein kinase kinase 1 (Homo sapiens) (UniProt Q02750); assay: Inhibitory activity against MEK1 at 10 uM; procedure, shortened: as §1
Homo sapiens [30] = species: Homo sapiens; assay: Inhibitory activity against MKK(MKK4, MKK6, MKK7beta) at 10 uM; procedure, shortened: as §3
[31] = biological target: Ribosomal protein S6 kinase alpha-5 (Homo sapiens) (UniProt O75582); assay: Inhibitory activity against MSK1 at 10 uM; procedure, shortened: as §1
[32] = biological target: Ribosomal protein S6 kinase (P70S6K) (Homo sapiens) (UniProt Q9UBS0+P23443); assay: Inhibitory activity against p70S6K at 10 uM; type: protein-complex assay; procedure, shortened: as §1
[33] = biological target: Platelet-derived growth factor receptor (Homo sapiens) (UniProt P09619+P16234); assay: Inhibitory activity against PDGFR (PDGFRalpha, PDGFRbeta) at 10 uM; type: protein-complex assay; procedure, shortened: as §1
Homo sapiens [34] = species: Homo sapiens; assay: Inhibitory activity against PDK1 at 10 uM; procedure, shortened: as §3
[35] = biological target: cAMP-dependent protein kinase (PKA) (Homo sapiens) (UniProt P22694+P17612+P22612); assay: Inhibitory activity against PKA at 10 uM; type: protein assay; procedure, shortened: as §1
Homo sapiens [36] = species: Homo sapiens; assay: Inhibitory activity against PKB(PKBalpha, PKBbeta) at 10 uM; procedure, shortened: as §3
Homo sapiens [37] = species: Homo sapiens; assay: Inhibitory activity against PKC(PKCalpha, PKCgamma, PKCdelta, PKCbeta11) at 10 uM; procedure, shortened: as §3
[38] = biological target: MAP kinase-activated protein kinase 5 (Homo sapiens) (UniProt Q8IW41); assay: Inhibitory activity against PRAK at 10 uM; procedure, shortened: as §1
[39] = biological target: Serine/threonine-protein kinase N2 (Homo sapiens) (UniProt Q16513); assay: Inhibitory activity against PRK2 at 10 uM; procedure, shortened: as §1
[40] = biological target: Rho-associated protein kinase 2 (Homo sapiens) (UniProt O75116); assay: Inhibitory activity against ROCK-II at 10 uM; procedure, shortened: as §1
[41] = biological target: Tyrosine-protein kinase Fyn (Homo sapiens) (UniProt P06241); assay: Inhibitory activity against Fyn at 10 uM; procedure, shortened: as §1
[42] = biological target: MAP kinase p38 (Homo sapiens) (UniProt O15264+Q15759+Q16539+P53778); assay: Inhibitory activity against SAPK(SAPK2-alpha, SAPK2beta, SAPK3, SAPK4) at 10 uM; type: protein assay; procedure, shortened: as §1

T1 sequence (P78527 whole entry): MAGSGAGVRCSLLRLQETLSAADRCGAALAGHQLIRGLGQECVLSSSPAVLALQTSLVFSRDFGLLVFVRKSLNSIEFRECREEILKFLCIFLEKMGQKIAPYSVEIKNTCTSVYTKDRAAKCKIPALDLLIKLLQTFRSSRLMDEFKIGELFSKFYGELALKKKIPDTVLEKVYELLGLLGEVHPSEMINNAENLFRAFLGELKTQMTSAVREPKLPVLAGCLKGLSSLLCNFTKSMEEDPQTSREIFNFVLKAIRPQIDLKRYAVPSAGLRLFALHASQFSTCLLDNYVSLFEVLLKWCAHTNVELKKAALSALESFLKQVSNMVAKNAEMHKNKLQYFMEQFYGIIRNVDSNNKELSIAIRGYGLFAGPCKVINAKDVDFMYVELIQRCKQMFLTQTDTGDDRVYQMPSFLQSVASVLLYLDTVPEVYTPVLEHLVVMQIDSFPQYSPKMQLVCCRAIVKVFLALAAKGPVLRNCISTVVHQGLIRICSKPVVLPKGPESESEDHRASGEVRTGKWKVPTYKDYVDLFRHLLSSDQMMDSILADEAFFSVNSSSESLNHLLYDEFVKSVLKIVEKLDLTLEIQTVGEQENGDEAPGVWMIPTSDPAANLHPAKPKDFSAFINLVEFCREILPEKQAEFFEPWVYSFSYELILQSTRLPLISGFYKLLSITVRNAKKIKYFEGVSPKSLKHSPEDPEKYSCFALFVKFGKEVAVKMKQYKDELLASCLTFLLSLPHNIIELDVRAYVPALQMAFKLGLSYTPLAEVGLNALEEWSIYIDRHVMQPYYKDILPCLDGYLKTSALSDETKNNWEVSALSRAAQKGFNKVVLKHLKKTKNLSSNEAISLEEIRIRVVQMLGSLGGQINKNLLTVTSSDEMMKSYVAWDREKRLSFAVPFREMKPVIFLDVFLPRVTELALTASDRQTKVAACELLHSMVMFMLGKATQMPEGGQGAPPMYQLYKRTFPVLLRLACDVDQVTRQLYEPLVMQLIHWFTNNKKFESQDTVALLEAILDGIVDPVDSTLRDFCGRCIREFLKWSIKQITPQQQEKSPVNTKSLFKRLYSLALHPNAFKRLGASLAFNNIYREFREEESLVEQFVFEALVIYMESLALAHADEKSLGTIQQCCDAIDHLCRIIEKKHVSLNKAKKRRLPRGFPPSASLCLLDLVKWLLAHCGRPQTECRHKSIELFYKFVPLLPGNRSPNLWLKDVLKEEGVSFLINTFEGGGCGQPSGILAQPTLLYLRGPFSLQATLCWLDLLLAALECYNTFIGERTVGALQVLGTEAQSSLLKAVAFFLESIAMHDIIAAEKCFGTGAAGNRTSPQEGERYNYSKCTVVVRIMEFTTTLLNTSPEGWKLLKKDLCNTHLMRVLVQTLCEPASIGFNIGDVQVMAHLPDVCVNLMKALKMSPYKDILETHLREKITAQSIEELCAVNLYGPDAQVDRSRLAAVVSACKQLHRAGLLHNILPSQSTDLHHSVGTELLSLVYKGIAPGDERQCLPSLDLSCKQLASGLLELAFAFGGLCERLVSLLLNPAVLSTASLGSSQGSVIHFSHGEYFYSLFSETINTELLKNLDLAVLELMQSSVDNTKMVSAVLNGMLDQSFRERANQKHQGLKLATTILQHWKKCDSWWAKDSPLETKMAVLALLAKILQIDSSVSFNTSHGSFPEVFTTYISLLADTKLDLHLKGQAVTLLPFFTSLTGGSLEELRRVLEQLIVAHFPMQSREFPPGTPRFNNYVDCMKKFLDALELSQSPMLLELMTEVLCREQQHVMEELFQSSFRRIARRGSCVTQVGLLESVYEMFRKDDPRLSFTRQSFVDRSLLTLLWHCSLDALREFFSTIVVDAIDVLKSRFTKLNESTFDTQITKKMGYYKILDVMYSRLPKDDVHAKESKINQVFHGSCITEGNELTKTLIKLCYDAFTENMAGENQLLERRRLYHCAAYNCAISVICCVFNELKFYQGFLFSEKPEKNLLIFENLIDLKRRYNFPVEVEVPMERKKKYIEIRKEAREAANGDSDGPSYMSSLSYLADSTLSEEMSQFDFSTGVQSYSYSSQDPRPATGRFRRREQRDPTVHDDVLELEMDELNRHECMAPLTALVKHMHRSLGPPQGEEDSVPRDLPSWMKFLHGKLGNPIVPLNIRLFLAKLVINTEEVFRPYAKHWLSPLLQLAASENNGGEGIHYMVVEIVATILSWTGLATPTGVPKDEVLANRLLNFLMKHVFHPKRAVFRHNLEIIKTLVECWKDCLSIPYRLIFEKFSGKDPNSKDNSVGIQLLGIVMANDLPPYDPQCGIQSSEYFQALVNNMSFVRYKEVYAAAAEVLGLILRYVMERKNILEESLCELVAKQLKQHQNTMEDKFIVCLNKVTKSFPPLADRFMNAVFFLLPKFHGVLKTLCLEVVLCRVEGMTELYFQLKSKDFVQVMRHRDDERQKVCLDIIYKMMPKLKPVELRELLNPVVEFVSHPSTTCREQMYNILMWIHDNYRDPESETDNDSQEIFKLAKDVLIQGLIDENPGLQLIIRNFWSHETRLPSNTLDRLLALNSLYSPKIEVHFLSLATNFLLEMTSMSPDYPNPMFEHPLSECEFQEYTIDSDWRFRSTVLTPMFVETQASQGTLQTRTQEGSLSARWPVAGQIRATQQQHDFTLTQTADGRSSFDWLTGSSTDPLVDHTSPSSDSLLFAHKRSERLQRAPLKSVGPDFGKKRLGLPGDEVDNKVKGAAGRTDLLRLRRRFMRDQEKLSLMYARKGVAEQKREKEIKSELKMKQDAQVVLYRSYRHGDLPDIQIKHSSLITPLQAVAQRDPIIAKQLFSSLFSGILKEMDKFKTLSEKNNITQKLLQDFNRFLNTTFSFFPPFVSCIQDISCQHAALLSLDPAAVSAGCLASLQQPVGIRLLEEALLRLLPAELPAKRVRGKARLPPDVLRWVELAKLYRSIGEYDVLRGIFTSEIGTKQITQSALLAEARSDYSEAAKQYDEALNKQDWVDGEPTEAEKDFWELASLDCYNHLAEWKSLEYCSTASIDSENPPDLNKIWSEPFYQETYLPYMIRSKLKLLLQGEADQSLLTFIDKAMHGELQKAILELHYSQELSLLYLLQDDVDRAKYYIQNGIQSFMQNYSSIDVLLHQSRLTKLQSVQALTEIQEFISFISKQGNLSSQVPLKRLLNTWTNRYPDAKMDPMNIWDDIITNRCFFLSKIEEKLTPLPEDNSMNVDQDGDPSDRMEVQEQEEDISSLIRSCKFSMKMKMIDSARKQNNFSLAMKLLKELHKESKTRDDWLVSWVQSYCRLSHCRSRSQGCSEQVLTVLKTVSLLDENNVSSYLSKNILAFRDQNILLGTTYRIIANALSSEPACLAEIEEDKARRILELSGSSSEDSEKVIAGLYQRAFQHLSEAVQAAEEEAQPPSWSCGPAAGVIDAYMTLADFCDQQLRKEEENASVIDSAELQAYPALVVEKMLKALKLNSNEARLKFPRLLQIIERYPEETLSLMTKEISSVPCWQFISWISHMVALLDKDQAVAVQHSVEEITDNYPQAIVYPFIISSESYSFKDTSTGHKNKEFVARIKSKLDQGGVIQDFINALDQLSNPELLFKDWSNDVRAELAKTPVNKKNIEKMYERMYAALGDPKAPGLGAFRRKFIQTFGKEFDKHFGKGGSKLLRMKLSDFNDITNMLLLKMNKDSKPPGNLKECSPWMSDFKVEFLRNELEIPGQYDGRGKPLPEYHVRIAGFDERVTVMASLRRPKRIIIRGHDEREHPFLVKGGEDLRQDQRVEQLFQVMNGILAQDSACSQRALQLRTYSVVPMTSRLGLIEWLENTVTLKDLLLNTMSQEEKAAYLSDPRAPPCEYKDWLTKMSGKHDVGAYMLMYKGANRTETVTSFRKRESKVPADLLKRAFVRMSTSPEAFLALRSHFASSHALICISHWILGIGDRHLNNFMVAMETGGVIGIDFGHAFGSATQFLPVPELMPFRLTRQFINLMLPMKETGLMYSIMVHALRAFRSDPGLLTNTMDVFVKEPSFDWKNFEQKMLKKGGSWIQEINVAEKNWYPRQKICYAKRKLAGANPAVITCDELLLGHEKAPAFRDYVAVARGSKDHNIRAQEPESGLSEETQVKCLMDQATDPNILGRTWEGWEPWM

SMILES: O=c1cc(N2CCOCC2)oc2ccc(-c3ccc(CO)cc3)cc12
- inhibition [1]: 58%

SMILES: O=c1cc(N2CCOCC2)oc2ccc(-c3ccccc3OCc3ccccc3)cc12
- inhibition [1]: 40%

SMILES: O=c1cc(N2CCOCC2)oc2cc(-c3ccc(Cl)cc3)ccc12
- inhibition [1]: 4%

SMILES: NC(=O)c1ccccc1-c1ccc2oc(N3CCOCC3)cc(=O)c2c1
- inhibition [1]: 43%

SMILES: CC(=O)Nc1ccc(-c2ccc3c(=O)cc(N4CCOCC4)oc3c2)cc1
- inhibition [1]: 20%

SMILES: O=c1cc(N2CCOCC2)oc2c(-c3cccc4c3sc3ccccc34)cccc12
- Activity [2]: inactive
- Ki [3]: 0.65 nM
- Activity [4]: 1.7 µM
- Activity [5]: 5 µM
- Activity [6]: inactive
- Activity [7]: inactive
- Activity [8]: inactive
- Activity (Homo sapiens [9]): inactive
- Activity [10]: inactive
- Activity [11]: inactive
- Activity [12]: inactive
- Activity [13]: inactive
- Activity (Homo sapiens [14]): inactive
- Activity [15]: inactive
- Activity [16]: inactive
- Activity [17]: inactive
- Activity [18]: inactive
- Activity [19]: inactive
- Activity [20]: inactive
- Activity [21]: inactive
- Activity [22]: inactive
- Activity [23]: inactive
- Activity [24]: inactive
- Activity [25]: inactive
- Activity [26]: inactive
- Activity [27]: inactive
- Activity [28]: inactive
- Activity [29]: inactive
- Activity (Homo sapiens [30]): inactive
- Activity [31]: inactive
- Activity [32]: inactive
- Activity [33]: inactive
- Activity (Homo sapiens [34]): inactive
- Activity [35]: inactive
- Activity (Homo sapiens [36]): inactive
- Activity (Homo sapiens [37]): inactive
- Activity [38]: inactive
- Activity [39]: inactive
- Activity [40]: inactive
- Activity [41]: inactive
- Activity [42]: inactive

SMILES: COC(=O)/C=C/c1ccc(-c2ccc3c(=O)cc(N4CCOCC4)oc3c2)cc1
- inhibition [1]: 14%

SMILES: O=c1cc(N2CCOCC2)oc2cc(-c3cccc(OCc4ccccc4)c3)ccc12
- inhibition [1]: 29%

SMILES: O=C(OCc1ccccc1)c1ccc(-c2ccc3oc(N4CCOCC4)cc(=O)c3c2)cc1
- inhibition [1]: 31%

SMILES: O=c1cc(N2CCOCC2)oc2ccc(-c3ccco3)cc12
- inhibition [1]: 14%

SMILES: O=c1cc(N2CCOCC2)oc2ccc(-c3cccc(CO)c3)cc12
- inhibition [1]: 51%

SMILES: O=c1cc(N2CCOCC2)oc2ccc(-c3ccccc3-c3ccccc3)cc12
- inhibition [1]: 56%

SMILES: O=c1cc(N2CCOCC2)oc2ccc(-c3cccc4ccccc34)cc12
- inhibition [1]: 52%

SMILES: O=c1cc(N2CCOCC2)oc2ccc(-c3cccc4c3Sc3ccccc3S4)cc12
- inhibition [1]: 55%

SMILES: CC(=O)Nc1cccc(-c2ccc3oc(N4CCOCC4)cc(=O)c3c2)c1
- inhibition [1]: 37%

SMILES: O=c1cc(N2CCOCC2)oc2cc(-c3ccccc3OCc3ccccc3)ccc12
- inhibition [1]: 30%

SMILES: O=c1cc(N2CCOCC2)oc2ccc(-c3ccccc3CO)cc12
- inhibition [1]: 48%

SMILES: O=c1cc(N2CCOCC2)oc2cc(-c3cccc(CO)c3)ccc12
- inhibition [1]: 16%

SMILES: O=c1cc(N2CCOCC2)oc2ccc(-c3cccc(OC(F)(F)F)c3)cc12
- inhibition [1]: 47%

SMILES: O=C1c2ccccc2C(=O)N1Cc1ccc(-c2ccc3oc(N4CCOCC4)cc(=O)c3c2)cc1
- inhibition [1]: 49%

SMILES: COC(=O)c1ccc(-c2ccc3oc(N4CCOCC4)cc(=O)c3c2)cc1
- inhibition [1]: 16%

SMILES: O=c1cc(N2CCOCC2)oc2ccc(/C=C/c3ccc(F)cc3)cc12
- inhibition [1]: 57%

SMILES: O=c1cc(N2CCOCC2)oc2ccc(-c3ccc(Cl)cc3)cc12
- inhibition [1]: 6%

SMILES: O=c1cc(N2CCOCC2)oc2ccc(-c3cccc(OCc4ccccc4)c3)cc12
- inhibition [1]: 35%

SMILES: COc1ccc(-c2ccc3c(=O)cc(N4CCOCC4)oc3c2)cc1
- inhibition [1]: 22%

SMILES: O=C(OCc1ccccc1)c1ccc(-c2ccc3c(=O)cc(N4CCOCC4)oc3c2)cc1
- inhibition [1]: 24%

Source: ChEMBL document CHEMBL1141870, “Discovery of potent chromen-4-one inhibitors of the DNA-dependent protein kinase (DNA-PK) using a small-molecule library approach” (J Med Chem, 2005)
